Measurements reported in ChEMBL document CHEMBL1154874, “6-Substituted 2-(N-trifluoroacetylamino)imidazopyridines induce cell cycle arrest and apoptosis in SK-LU-1 human cancer cell line” (Eur J Med Chem, 2010).
pIC50: −log10 of the molar value. Activity calls are given as the source filed them. No cut-off for these calls is given here.

Assays:
[1] = test system: PC-3; assay: Cytotoxicity against human PC3 cells assessed as cell growth inhibition at 50 uM after 48 hrs by SRB assay; type: functional; conditions: PC-3, 48 h, read-out: GI
Procedure, shortened: (§1)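 Cells in RPMI-1640/10% FBS/2 mM L-glutamine at 37 °C, 5% CO₂, seeded at 5000 cells/well and treated 24 h later for 48 h. Growth read by SRB (TCA fixation, 0.4% SRB, Tris solubilization, OD 515 nm).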

[2] = test system: K562; assay: Cytotoxicity against human K562 cells assessed as cell growth inhibition at 50 uM after 48 hrs by SRB assay; type: functional; conditions: K562, 48 h, read-out: GI; procedure, shortened: as §1
[3] = test system: HCT-15; assay: Cytotoxicity against human HCT15 cells assessed as cell growth inhibition at 50 uM after 48 hrs by SRB assay; type: functional; conditions: for inhibition of growth at 50 µM: HCT-15, 48 h, read-out: GI; procedure, shortened: as §1
[4] = test system: U-251; assay: Cytotoxicity against human U251 cells assessed as cell growth inhibition at 50 uM after 48 hrs by SRB assay; type: functional; conditions: U-251, 48 h, read-out: GI; procedure, shortened: as §1
[5] = test system: SK-LU-1; assay: Cytotoxicity against human SK-LU-1 cells assessed as cell growth inhibition at 50 uM after 48 hrs by SRB assay; type: functional; conditions: SK-LU-1, 48 h, read-out: GI; procedure, shortened: as §1
[6] = test system: MCF7; assay: Cytotoxicity against human MCF7 cells assessed as cell growth inhibition at 50 uM after 48 hrs by SRB assay; type: functional; conditions: MCF7, 48 h, read-out: GI; procedure, shortened: as §1
[7] = test system: HCT-15; assay: Cytotoxicity against human HCT15 cells after 48 hrs by SRB assay; type: functional, cell-based; conditions: HCT-15, 48 h
Procedure, shortened: (§2)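 Compounds dissolved in DMSO. Cells grown in RPMI-1640 with 10% FBS and 2 mM L-glutamine at 37 °C under 5% CO₂. Seeded from 70% confluent flasks at 5000 cells/well, treated 24 h after seeding for 48 h. Fixed in situ with cold 50% TCA for 1 h at 4 °C, stained with 0.4% SRB, dye solubilized in 10 mM unbuffered Tris base, OD read at 515 nm.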

[8] = test system: K562; assay: Cytotoxicity against human K562 cells after 48 hrs by SRB assay; type: functional, cell-based; conditions: K562, 48 h; procedure, shortened: as §2
[9] = test system: SK-LU-1; assay: Cytotoxicity against human SK-LU-1 cells after 48 hrs by SRB assay; type: functional, cell-based; conditions: SK-LU-1, 48 h; procedure, shortened: as §2
[10] = test system: MCF7; assay: Cytotoxicity against human MCF7 cells after 48 hrs by SRB assay; type: functional, cell-based; conditions: MCF7, 48 h; procedure, shortened: as §2
[11] = test system: U-251; assay: Cytotoxicity against human U251 cells after 48 hrs by SRB assay; type: functional, cell-based; conditions: U-251, 48 h; procedure, shortened: as §2
[12] = test system: SK-LU-1; assay: Cell cycle arrest in human SK-LU-1 cells assessed as accumulation at G2/M phase at 2 times IC50 concentration after 24 hrs using propidium iodide staining by flow cytometry relative to control; type: functional
Procedure, shortened: (§3)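 Log-phase cells seeded in RPMI-1640 + 10% FBS at 1×10⁶ per 10 cm dish, attached 24 h at 37 °C, then exposed to compound (DMSO solvent control) for 24 h. Harvested with PBS-EDTA, washed, fixed in ice-cold 70% ethanol at −20 °C for 24–48 h, stained with propidium iodide and analysed by FACScan flow cytometry. Three independent experiments, mean ± SD; P < 0.05 versus DMSO.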

[13] = test system: PC-3; assay: Cytotoxicity against human PC3 cells after 48 hrs by SRB assay; type: functional, cell-based; conditions: PC-3, 48 h; procedure, shortened: as §2
[14] = test system: SK-LU-1; assay: Cell cycle arrest in human SK-LU-1 cells assessed as accumulation at S phase at 2 times IC50 concentration after 24 hrs using propidium iodide staining by flow cytometry relative to control; type: functional; procedure, shortened: as §3
[15] = test system: SK-LU-1; assay: Cell cycle arrest in human SK-LU-1 cells assessed as accumulation at G0/G1 phase at 2 times IC50 concentration after 24 hrs using propidium iodide staining by flow cytometry relative to control; type: functional; procedure, shortened: as §3
[16] = test system: MCF7; assay: Cell cycle arrest in human MCF7 cells assessed as accumulation at S phase at 2 times IC50 concentration after 24 hrs using propidium iodide staining by flow cytometry relative to control; type: functional; procedure, shortened: as §3
[17] = test system: MCF7; assay: Cell cycle arrest in human MCF7 cells assessed as accumulation at G0/G1 phase at 2 times IC50 concentration after 24 hrs using propidium iodide staining by flow cytometry relative to control; type: functional; procedure, shortened: as §3
[18] = test system: MCF7; assay: Cell cycle arrest in human MCF7 cells assessed as accumulation at G2/M phase at 2 times IC50 concentration after 24 hrs using propidium iodide staining by flow cytometry relative to control; type: functional; procedure, shortened: as §3
[19] = test system: SK-LU-1; assay: Induction of apoptosis in human SK-LU-1 cells assessed as early apoptotic cells at 2 times IC50 concentration after 48 hrs using annexin V-propidium iodide staining by flow cytometry; type: functional, cell-based
Procedure, shortened: (§4)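 SK-LU-1 cells treated 48 h with compounds at 2×IC50 or with DMSO as control. Labelled with FITC-annexin V and propidium iodide in binding buffer and analysed on a FACScan flow cytometer. Annexin V-only cells were scored as early apoptotic and annexin V/PI double-stained cells as late apoptotic. Values are means of three independent experiments.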

[20] = test system: SK-LU-1; assay: Induction of apoptosis in human SK-LU-1 cells assessed as appearance of phosphatidylserine residues at 2 times IC50 concentration after 48 hrs by flow cytometry; type: functional; procedure, shortened: as §4
[21] = test system: SK-LU-1; assay: Induction of apoptosis in human SK-LU-1 cells assessed as late apoptotic cells at 2 times IC50 concentration after 48 hrs using annexin V-propidium iodide staining by flow cytometry; type: functional, cell-based; procedure, shortened: as §4

SMILES | inhibition of growth at 50 µM [1] | inhibition of growth at 50 µM [2] | inhibition of growth at 50 µM [4] | inhibition of growth at 50 µM [5] | inhibition of growth at 50 µM [6] | inhibition of growth at 50 µM [3] | pIC50 [7] | pIC50 [8] | pIC50 [9] | pIC50 [10] | pIC50 [11] | Activity [12] | pIC50 [13] | Activity [14] | Activity [15] | Activity [16] | Activity [17] | Activity [18] | Activity [19] | Activity [20] | also measured
Cn1ccnc1C(=O)c1ccc2nc(NC(=O)C(F)(F)F)cn2c1 | 6.1% | 45.3% | 11.9% | 29.2% | 30.8% |  |  |  |  |  |  |  |  |  |  |  |  |  |  |  | growth inhibition (GI) [3]: inactive
O=C(c1ccc(C(F)(F)F)c(F)c1)c1ccc2nc(NC(=O)C(F)(F)F)cn2c1 | 32.6% | 50.1% | 38.4% | 48.3% | 56.5% | 59.2% | 4.24 | 4.08 | 4.24 | 4.29 | 4.07 |  |  |  |  |  |  |  |  |  | 
Cn1cnc2c(NCc3ccccc3)nc(NCCO)nc21 [OLOMOUCINE] | 22.7% | 19.8% | 32% | 36.9% | 37.6% | 28.9% | 4.20 | 4.05 | 4.17 | 4.25 | 4.09 | 31.8% | 4.09 | 19.7% | 44.2% | 15% | 60.6% | 23.2% |  |  | 
Cc1ccc(F)c(C(=O)c2ccc3nc(NC(=O)C(F)(F)F)cn3c2)c1 | 59.2% | 92.6% | 61.5% | 71.7% | 66.3% | 91.2% | 4.98 | 4.96 | 4.95 | 4.97 | 4.28 |  | 4.44 | 21.2% | 10.4% | 7.1% | 74% | 13.4% | Active | 20% | Activity [21]: Active
Cn1cc(C(=O)c2ccc3nc(NC(=O)C(F)(F)F)cn3c2)c2ccccc21 | 63.7% | 95.5% | 92.7% | 69.2% | 80.4% | 78% | 4.19 | 4.26 | 4.61 | 4.35 | 4.56 | 47.5% |  | 14.7% | 32.9% | 6.3% | 70.6% | 20.2% | Active | 24.1% | Activity [21]: Active
